Assay results: ChEMBL document CHEMBL4382271, “Eucalypglobulusals A-J, Formyl-Phloroglucinol-Terpene Meroterpenoids from Eucalyptus globulus Fruits” (J Nat Prod, 2018)
The source made the active and inactive calls. The calls are words filed in the database; no cut-off is given here.

Assays:
[1] = target: T1, DNA topoisomerase I (Bos taurus) (UniProt F1MN93); assay: Inhibition of calf thymus topoisomerase-1-mediated relaxed pBR322 DNA unwinding at 25 uM preincubated with DNA for 10 mins followed by enzyme addition and measured after 30 mins by agarose gel electrophoresis assay
T1 sequence (whole entry): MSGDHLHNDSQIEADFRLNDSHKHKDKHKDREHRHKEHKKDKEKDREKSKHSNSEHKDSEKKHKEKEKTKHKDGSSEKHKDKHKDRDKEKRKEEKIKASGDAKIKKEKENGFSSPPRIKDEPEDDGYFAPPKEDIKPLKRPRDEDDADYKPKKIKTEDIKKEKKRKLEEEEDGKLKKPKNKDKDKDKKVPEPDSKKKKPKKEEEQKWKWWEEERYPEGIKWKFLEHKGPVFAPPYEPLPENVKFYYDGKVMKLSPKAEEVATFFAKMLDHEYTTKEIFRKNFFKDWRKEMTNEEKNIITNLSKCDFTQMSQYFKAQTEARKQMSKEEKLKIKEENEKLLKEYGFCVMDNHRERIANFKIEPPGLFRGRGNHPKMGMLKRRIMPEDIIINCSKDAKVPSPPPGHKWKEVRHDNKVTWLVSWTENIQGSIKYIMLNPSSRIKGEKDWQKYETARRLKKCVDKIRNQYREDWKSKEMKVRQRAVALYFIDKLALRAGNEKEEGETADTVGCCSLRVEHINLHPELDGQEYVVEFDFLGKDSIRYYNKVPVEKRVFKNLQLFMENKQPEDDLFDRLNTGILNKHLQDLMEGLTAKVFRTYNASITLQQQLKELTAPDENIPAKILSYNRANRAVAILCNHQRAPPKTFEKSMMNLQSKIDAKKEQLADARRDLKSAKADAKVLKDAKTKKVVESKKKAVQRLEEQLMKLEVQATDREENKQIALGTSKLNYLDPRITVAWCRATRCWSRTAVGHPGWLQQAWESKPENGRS
Outline: (§1)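 Top1-mediated unwinding assay with ethidium bromide, a DNA intercalator, as positive control. It tests whether compounds unwind DNA by intercalation.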

[2] = target: T1, DNA topoisomerase I (Bos taurus); assay: Inhibition of calf thymus topoisomerase-1-mediated supercoiled pBR322 DNA unwinding at 25 uM preincubated with DNA for 10 mins followed by enzyme addition and measured after 30 mins by agarose gel electrophoresis assay; outline: as §1
A549 = assay: Cytotoxicity against human A549 cells by MTT assay; assay type: functional, cell-based
Huh-7 = assay: Cytotoxicity against human HuH7 cells by MTT assay; assay type: functional, cell-based
HCT-116 = assay: Cytotoxicity against human HCT116 cells by MTT assay; assay type: functional, cell-based
CCRF-CEM = assay: Cytotoxicity against human CCRF-CEM cells by MTT assay; assay type: functional, cell-based
[3] = target: T1, DNA topoisomerase I (Bos taurus); assay: Inhibition of calf thymus topoisomerase-1-mediated supercoiled pBR322 DNA relaxation at 50 uM after 30 mins by agarose gel electrophoresis assay relative to control
Outline: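 Top1-mediated plasmid relaxation run at 50 μM test concentration. Camptothecin (CPT) was included as reference inhibitor. Inhibition was expressed as percentage ranges from gel band intensities.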

DU-145 = assay: Cytotoxicity against human DU145 cells by MTT assay; assay type: functional, cell-based
[4] = target: T1, DNA topoisomerase I (Bos taurus); assay: Inhibition of calf thymus topoisomerase-1 assessed as reduction in cleavage complex formation by measuring decrease in nicked form DNA using supercoiled pBR322 DNA as substrate after 30 mins by agarose gel electrophoresis assay

| SMILES | inhibition [1] | inhibition [2] | IC50 (A549) | IC50 (Huh-7) | IC50 (HCT-116) | IC50 (CCRF-CEM) | inhibition [3] | IC50 (DU-145) | inhibition [4] |
| --- | --- | --- | --- | --- | --- | --- | --- | --- | --- |
| CC[n+]1c(-c2ccccc2)c2cc(N)ccc2c2ccc(N)cc21 | Active | Active | – | – | – | – | – | – | – |
| CC(C)CC(=O)c1c(O)c(C=O)c(O)c(C[C@@]2(C)CC[C@H]3C2=C[C@H](C(C)(C)O)CC[C@H]3C)c1O | – | – | 5.3 µM | > 10 µM | > 10 µM | 6.9 µM | > 90% | > 10 µM | – |
| CC(C)C[C@@H](c1c(O)c(C=O)c(O)c(C=O)c1O)[C@@]1(C)CC[C@@H]2[C@@H]1[C@H]1[C@@H](CC[C@@]2(C)O)C1(C)C | inactive | inactive | – | – | – | – | – | – | – |
| CC[C@@]1(O)C(=O)OCc2c1cc1n(c2=O)Cc2cc3ccccc3nc2-1 [CAMPTOTHECIN] | – | – | 0.04 µM | 0.0023 µM | 0.013 µM | 0.002 µM | > 90% | 0.016 µM | – |
| CC(C)CC(=O)c1c(O)c(C=O)c(O)c(C[C@@]2(C)CC[C@@H]3[C@@H]2[C@H]2[C@@H](CC[C@@]3(C)O)C2(C)C)c1O [EUCALYPTIN A] | – | – | 4.9 µM | > 10 µM | 9.6 µM | > 10 µM | > 90% | 8.9 µM | – |
| COc1cc([C@@H]2c3cc4c(cc3[C@@H](O[C@@H]3O[C@@H]5CO[C@@H](C)O[C@H]5[C@H](O)[C@H]3O)[C@H]3COC(=O)[C@H]23)OCO4)cc(OC)c1O [ETOPOSIDE] | – | – | > 10 µM | 7.4 µM | > 10 µM | 1.1 µM | – | > 10 µM | – |
| CC(=O)[C@@]12C=C(C(C)C)CC[C@@]1(C)[C@H]([C@@H](CC(C)C)c1c(O)c(C=O)c(O)c(C=O)c1O)C[C@H]2O | inactive | inactive | – | – | – | – | – | – | Dose-dependent effect |
| C=C(C)[C@@H]1C=C2[C@@H](C)CC[C@@H](Cc3c(O)c(C=O)c(O)c(C(=O)CC(C)C)c3O)[C@]2(C)CC1 | – | – | 5.2 µM | > 10 µM | 9.6 µM | > 10 µM | > 90% | > 10 µM | – |
| C=C1/C=C/[C@H](C(C)(C)O)C[C@H]2[C@@H](CC(C)C)c3c(O)c(C=O)c(O)c(C=O)c3O[C@]2(C)CCC1 | – | – | > 10 µM | > 10 µM | > 10 µM | 3.3 µM | 60 to 89% | > 10 µM | – |
